In ChEMBL document CHEMBL1128479, “Synthesis and structure-activity relationships of stilbene retinoid analogs substituted with heteroaromatic carboxylic acids” (J Med Chem, 1995) one finds EC50, IC80 and IC50 data, which are given here for ten molecules.

One assay deals with HL-60. The experiment in a line: Transglutaminase activity in HL-60 cdm-1 cells. The conditions noted are these: Homo sapiens. The assay is classed as functional, cell-based. Summed up: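 Log-phase cells in RPMI 1640 with insulin/transferrin/selenide were pretreated with 1.25% DMSO for 18 h, then resuspended with retinoid or 0.1% ethanol control for 24 h. Lysate Tgase was measured as Ca2+-dependent [3H]putrescine conjugation to N,N-dimethylcasein.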

Assay [1] is filed under the species Mus musculus. Nature of the assay: Inhibition of tumor-promoter-induced ornithine decarboxylase in TPA-treated female hairless mice. The assay is classed as functional. Put shortly:
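Retinoids were applied dorsally in 100 μL acetone 1 h before TPA (40 nmol/mouse in acetone). Mice were killed 4 h later, epidermis scraped after 55 °C for 30 s, and homogenate supernatant assayed for ODC by 14CO2 release (benzethonium hydroxide trap). Activity was normalized to protein.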

For assay [2], the species on record is Mus musculus. Nature of the assay: In vitro inhibition of chondrogenesis in mouse embryo limb bud cells. The assay is classed as functional, cell-based. Put shortly: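 Micromass cultures of day 11 mouse embryo forelimb bud cells (trypsin-EDTA dissociated, 200 000 cells/spot) in Eagle's MEM + 10% FBS. Retinoids 0.01 ng/mL–10 μg/mL (0.03 nM–30 μM) were added 24 h after plating, with ethanol vehicle (<1%). Cultures ended at 96 h, formalin/cetylpyridinium fixed, and cartilage nodules counted by image scan. Four replicates per concentration; IC50 from logarithmic curve fit.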

In assay [3] the target is T1, Retinoic acid receptor RXR-alpha (Homo sapiens, UniProt P19793).
T1 sequence (P19793 whole entry): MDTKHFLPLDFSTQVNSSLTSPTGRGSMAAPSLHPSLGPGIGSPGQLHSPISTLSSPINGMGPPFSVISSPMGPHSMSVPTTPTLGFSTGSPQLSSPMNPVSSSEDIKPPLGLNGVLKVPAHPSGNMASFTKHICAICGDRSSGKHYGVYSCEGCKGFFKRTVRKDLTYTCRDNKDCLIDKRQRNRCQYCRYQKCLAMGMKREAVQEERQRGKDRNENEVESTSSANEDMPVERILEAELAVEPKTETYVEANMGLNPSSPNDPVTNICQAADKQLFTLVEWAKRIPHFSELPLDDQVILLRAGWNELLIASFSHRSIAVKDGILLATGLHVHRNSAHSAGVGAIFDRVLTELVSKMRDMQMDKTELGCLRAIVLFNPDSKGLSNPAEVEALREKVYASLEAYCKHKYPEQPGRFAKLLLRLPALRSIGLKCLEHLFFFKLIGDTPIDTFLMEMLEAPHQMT
Nature of the assay: Transcriptional activation of Retinoid X receptor RXR alpha.

Assay [4] addresses T2, Retinoic acid receptor beta (Homo sapiens, UniProt P10826).
T2 sequence (P10826 whole entry): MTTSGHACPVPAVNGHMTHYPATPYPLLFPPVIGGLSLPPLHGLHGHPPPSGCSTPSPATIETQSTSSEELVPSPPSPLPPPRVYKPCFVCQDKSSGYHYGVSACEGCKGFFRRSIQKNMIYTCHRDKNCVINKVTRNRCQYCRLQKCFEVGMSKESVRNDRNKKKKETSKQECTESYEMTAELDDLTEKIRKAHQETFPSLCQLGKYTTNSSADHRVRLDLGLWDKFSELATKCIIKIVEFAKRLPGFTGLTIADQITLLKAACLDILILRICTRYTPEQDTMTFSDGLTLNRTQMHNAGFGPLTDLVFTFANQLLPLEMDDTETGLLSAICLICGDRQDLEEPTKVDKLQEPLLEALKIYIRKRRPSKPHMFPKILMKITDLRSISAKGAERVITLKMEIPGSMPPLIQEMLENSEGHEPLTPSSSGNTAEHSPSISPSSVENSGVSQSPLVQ
Nature of the assay: Transcriptional activation of Retinoic acid receptor RAR beta.

Assay [5] deals with T3, Retinoic acid receptor alpha (Homo sapiens, UniProt P10276).
T3 sequence (P10276 whole entry): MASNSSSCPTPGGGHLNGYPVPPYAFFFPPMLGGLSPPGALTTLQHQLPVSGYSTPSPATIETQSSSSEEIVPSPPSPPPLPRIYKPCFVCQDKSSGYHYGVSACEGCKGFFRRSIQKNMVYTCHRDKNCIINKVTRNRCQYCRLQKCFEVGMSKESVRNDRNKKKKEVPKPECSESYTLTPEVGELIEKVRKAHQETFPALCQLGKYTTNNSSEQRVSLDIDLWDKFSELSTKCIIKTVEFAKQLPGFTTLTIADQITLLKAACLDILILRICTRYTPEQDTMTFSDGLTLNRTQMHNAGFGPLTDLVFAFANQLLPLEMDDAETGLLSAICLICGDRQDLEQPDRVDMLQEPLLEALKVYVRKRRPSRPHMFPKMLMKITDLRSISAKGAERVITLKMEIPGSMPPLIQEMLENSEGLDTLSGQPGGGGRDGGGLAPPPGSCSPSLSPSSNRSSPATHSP
Nature of the assay: Transcriptional activation of Retinoic acid receptor RAR alpha.

Assay [6] addresses T4, Retinoic acid receptor gamma (Homo sapiens, UniProt P13631).
T4 sequence (P13631 whole entry): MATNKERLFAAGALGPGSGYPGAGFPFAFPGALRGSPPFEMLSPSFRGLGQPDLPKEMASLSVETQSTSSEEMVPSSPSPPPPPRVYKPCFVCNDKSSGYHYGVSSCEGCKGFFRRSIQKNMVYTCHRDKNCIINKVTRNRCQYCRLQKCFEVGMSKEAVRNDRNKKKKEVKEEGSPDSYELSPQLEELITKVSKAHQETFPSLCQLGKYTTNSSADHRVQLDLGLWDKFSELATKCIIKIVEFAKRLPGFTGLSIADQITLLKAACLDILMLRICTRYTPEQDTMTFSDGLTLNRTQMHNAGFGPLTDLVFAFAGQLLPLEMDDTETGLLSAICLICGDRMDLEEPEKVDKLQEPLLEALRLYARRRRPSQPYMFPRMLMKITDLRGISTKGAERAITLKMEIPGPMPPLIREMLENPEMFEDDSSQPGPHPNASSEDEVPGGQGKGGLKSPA
Nature of the assay: Transcriptional activation of Retinoic acid receptor RAR gamma.

Take `C/C(=C\c1ccc(C(=O)O)cc1)c1ccc2c(c1)C(C)(C)CCC2(C)C`: the EC50 (usually the midpoint of the concentration-response curve) in the assay on HL-60 was above 1000 nM; in assay [3], above 10000 nM. Also, the IC80 in the assay listed under Mus musculus [1] amounted to 0.08 nmol. Moreover, inhibition in the assay filed under Mus musculus [2] was half-maximal at 0.06 nM (IC50).

Take `C/C(=C\c1cccc(C(=O)O)c1)c1cc2c(cc1C)C(C)(C)CCC2(C)C`: the half-maximal effective concentration (EC50) in assay [4], in assay [5], in assay [3] and in assay [6] was above 10000 nM throughout.

`CC1=C(/C=C/C(C)=C\C=C\C(C)=C\C(=O)O)C(C)(C)CCC1` [ALITRETINOIN]: a half-maximal response with HL-60 (EC50) required 2 nM. For the same molecule, the IC80 in the assay filed under Mus musculus [1] came out at 3.6 nmol. For the same molecule, in the assay filed under Mus musculus [2], the IC50 (as a rule, the point on the concentration scale where inhibition reaches its midpoint) worked out at 58 nM.

Regarding `C/C(=C\c1ccc(C(=O)O)o1)c1cc2c(cc1C)C(C)(C)CCC2(C)C`, the EC50 in assay [4] is above 10000 nM; in assay [5] it was above 10000 nM; in assay [3], 592 nM; in assay [6] it was above 10000 nM.

Turning to `C/C(=C\c1ccc(C(=O)O)cc1)c1cc2c(cc1C)C(C)(C)CCC2(C)C`, in the assay with HL-60, a half-maximal effect (EC50) was put at 10 nM. Moreover, in the assay listed under Mus musculus [1], the IC80 came to 1.2 nmol. Inhibition in the assay listed under Mus musculus [2] was half-maximal at 8 nM (IC50).

As for `CC1=C(/C=C/C(C)=C/C=C/C(C)=C/C(=O)O)C(C)(C)CCC1` [TRETINOIN], the response in the assay on HL-60 was half-maximal at 5 nM (EC50). Also, the IC80 in the assay filed under Mus musculus [1] was 1.4 nmol. The same molecule yielded an IC50 in the assay filed under Mus musculus [2] of 31 nM.

Take `C/C(=C\c1ccc(C(=O)O)cn1)c1cc2c(cc1C)C(C)(C)CCC2(C)C`: the 50% effective concentration (EC50) amounted to 21 nM in assay [4], 2690 nM in assay [5], 105 nM in assay [3] and 374 nM in assay [6].

Regarding `C/C(=C\c1csc(C(=O)O)c1)c1cc2c(cc1C)C(C)(C)CCC2(C)C`, the EC50 in assay [4] is 1080 nM; in assay [5], above 10000 nM; in assay [3], 112 nM; in assay [6], above 10000 nM.

In the case of `C/C(=C\c1cc(C(=O)O)cs1)c1cc2c(cc1C)C(C)(C)CCC2(C)C`, the concentration giving a half-maximal response (EC50) in the assay with HL-60 is 20 nM; in assay [4], above 10000 nM; in assay [5], above 10000 nM; in assay [3], 201 nM; in assay [6], above 10000 nM. For the same molecule, the IC80 in the assay filed under Mus musculus [1] is above 300 nmol. For the same molecule, the IC50 in the assay filed under Mus musculus [2] came to 63 nM.

With `C/C(=C\c1ccc(C(=O)O)s1)c1cc2c(cc1C)C(C)(C)CCC2(C)C`, the concentration giving a half-maximal response (EC50) is 5 nM in the assay on HL-60; 23 nM in assay [4]; above 10000 nM in assay [5]; 11 nM in assay [3]; 37 nM in assay [6]. Further, the IC80 in the assay filed under Mus musculus [1] was found to be 5.4 nmol. In the assay listed under Mus musculus [2], the midpoint of inhibition, the IC50, lay at 15 nM.
